This is an account of results in ChEMBL document CHEMBL1146247, “Identification and characterization of 3-substituted pyrazolyl esters as alternate substrates for cathepsin B: the confounding effects of DTT and cysteine in biological assays” (Bioorg Med Chem Lett, 2007).

In data set [1] the target is T1, Cathepsin B (Homo sapiens, UniProt P07858). As to the kind of experiment: Inhibition of human liver cathepsin B. The method in brief: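 Enzyme activated 15 min in assay buffer (100 mM Na/K phosphate pH 6.8, 1 mM EDTA, 2 mM DTT), then incubated 1 h at room temperature with 15 µM Z-Arg-Arg-AMC and compound. Compound given as 16 2-fold dilutions, 50 µM to 1.5 nM. AMC fluorescence read at ex 355/em 460 nm. Triplicate plates gave three independent IC50 values.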

Data set [2] addresses T1, Cathepsin B. Kind of data set: Inhibition of human liver cathepsin B pre-incubated for 24 hrs in assay buffer with DTT. Put shortly: (§1)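 Compound held 2, 17 or 24 h in assay buffer (phosphate pH 6.8, with DTT) before testing. It was then incubated with 0.1 nM cathepsin B in 100 mM buffer with 2 mM DTT, 1 mM EDTA and 15 µM Z-Arg-Arg-AMC for 1 h at room temperature. Read-out was AMC fluorescence (ex 355/em 460). IC50 came from 16 2-fold dilutions.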

Data set [3] concerns the target T1, Cathepsin B. Kind of data set: Inhibition of human liver cathepsin B pre-incubated for 24 hrs in non-buffer solution without DTT. The method in brief:
(§2)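 Compound held 2, 17 or 24 h in non-buffered solution without DTT before testing. It was then assayed against 0.1 nM activated cathepsin B with 15 µM Z-Arg-Arg-AMC for 1 h at room temperature. Read-out was AMC fluorescence at ex 355/em 460 nm. IC50 came from 16 2-fold dilutions.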

Data set [4] addresses T1, Cathepsin B. Kind of data set: Inhibition of human liver cathepsin B pre-incubated for 17 hrs in buffer without DTT. Put shortly: (§3)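 Compound held 2, 17 or 24 h in phosphate assay buffer pH 6.8 lacking DTT before testing. It was then run in the standard assay: 0.1 nM activated cathepsin B, 15 µM Z-Arg-Arg-AMC, 1 h at room temperature. Read-out was AMC fluorescence at 355/460 nm. IC50 came from a 16-point 2-fold dilution curve.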

Data set [5] concerns the target T1, Cathepsin B. Kind of data set: Inhibition of human liver cathepsin B pre-incubated for 2 hrs in assay buffer with DTT. The method in brief: as §1
Data set [6] has as its target T1, Cathepsin B. Kind of data set: Inhibition of human liver cathepsin B pre-incubated for 2 hrs in non-buffer solution without DTT. Put shortly:
as §2

In data set [7] the target is T1, Cathepsin B. As to the kind of experiment: Inhibition of human liver cathepsin B pre-incubated for 17 hrs in assay buffer with DTT. The method in brief:
as §1

In data set [8] the target is T1, Cathepsin B. As to the kind of experiment: Inhibition of human liver cathepsin B pre-incubated for 17 hrs in non-buffer solution without DTT. Put shortly: as §2
Data set [9] in a line: Stability of compound in presence of cathepsin B after 15 mins. Format: ADME. Particulars: read-out: Stability. Put shortly: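 Stoichiometric incubation of ester (10 μM, 1 equiv) with activated cathepsin B (20 μM, 2 equiv) under standard assay conditions (100 mM sodium-potassium phosphate pH 6.8, 1 mM EDTA, 2 mM DTT); parallel run without enzyme. After 15 min, remaining parent and conversion to pyrazolone by-product measured by LC–MS, 6.5 min run.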

In data set [10] the target is T1, Cathepsin B. Kind of data set: Inhibition of human liver cathepsin B pre-incubated for 24 hrs in buffer without DTT. Put shortly:
as §3

Data set [11] has as its target T1, Cathepsin B. Kind of data set: Inhibition of human liver cathepsin B pre-incubated for 2 hrs in buffer without DTT. The method in brief:
as §3

In the case of `COc1ccc(S(=O)(=O)n2nc(OC(=O)c3cccs3)cc2N)cc1`, the IC50 at Cathepsin B [1] amounted to 690 nM.

In the case of `Cc1ccc(S(=O)(=O)n2nc(OC(=O)c3cccs3)cc2N)cc1`, the IC50 at Cathepsin B [1] came out at 1990 nM.

As for `Nc1cc(OC(=O)c2ccco2)nn1S(=O)(=O)c1ccc(F)cc1`, it took 1260 nM to reach half-maximal inhibition against Cathepsin B [1] (IC50).

For `Cc1ccc(S(=O)(=O)n2nc(OC(=O)c3ccco3)cc2N)cc1`, the IC50 against Cathepsin B [1] was found to be 1750 nM.

Take `Nc1cc(OC(=O)c2cccs2)nn1S(=O)(=O)c1ccccc1`: the IC50 at Cathepsin B [2] was above 50000 nM; on Cathepsin B [3] it was 5000 nM; against Cathepsin B [4], 700 nM; on Cathepsin B [5], 9000 nM; against Cathepsin B [6], 1700 nM; against Cathepsin B [7], 45400 nM. Moreover, the IC50 at Cathepsin B [8] is 1800 nM; against Cathepsin B [10], 3200 nM; against Cathepsin B [11], 1400 nM; on Cathepsin B [1], 250 nM. Moreover, the remaining at 0.25 h in data set [9] worked out at 50%.

`Nc1cc(OC(=O)c2cccs2)nn1S(=O)(=O)c1ccc(F)cc1` had an IC50 at Cathepsin B [1] of 440 nM.
